From ChEMBL document CHEMBL1141075, “4-Oxo-4,7-dihydrothieno[2,3-b]pyridines as non-nucleoside inhibitors of human cytomegalovirus and related herpesvirus polymerases” (J Med Chem, 2005)

Columns and labels:
[1] = biological target: T1, DNA polymerase catalytic subunit (Herpes simplex virus (type 1 / strain 17), UniProt P04293); assay: Inhibition of herpes simplex virus type 1 DNA polymerase (95 uL) activity in a solution containing […] HEPES (pH 7.5), incubation for 12 minutes at 26 degrees C; set-up: species or system Human alphaherpesvirus 1
T1 sequence (P04293 whole entry): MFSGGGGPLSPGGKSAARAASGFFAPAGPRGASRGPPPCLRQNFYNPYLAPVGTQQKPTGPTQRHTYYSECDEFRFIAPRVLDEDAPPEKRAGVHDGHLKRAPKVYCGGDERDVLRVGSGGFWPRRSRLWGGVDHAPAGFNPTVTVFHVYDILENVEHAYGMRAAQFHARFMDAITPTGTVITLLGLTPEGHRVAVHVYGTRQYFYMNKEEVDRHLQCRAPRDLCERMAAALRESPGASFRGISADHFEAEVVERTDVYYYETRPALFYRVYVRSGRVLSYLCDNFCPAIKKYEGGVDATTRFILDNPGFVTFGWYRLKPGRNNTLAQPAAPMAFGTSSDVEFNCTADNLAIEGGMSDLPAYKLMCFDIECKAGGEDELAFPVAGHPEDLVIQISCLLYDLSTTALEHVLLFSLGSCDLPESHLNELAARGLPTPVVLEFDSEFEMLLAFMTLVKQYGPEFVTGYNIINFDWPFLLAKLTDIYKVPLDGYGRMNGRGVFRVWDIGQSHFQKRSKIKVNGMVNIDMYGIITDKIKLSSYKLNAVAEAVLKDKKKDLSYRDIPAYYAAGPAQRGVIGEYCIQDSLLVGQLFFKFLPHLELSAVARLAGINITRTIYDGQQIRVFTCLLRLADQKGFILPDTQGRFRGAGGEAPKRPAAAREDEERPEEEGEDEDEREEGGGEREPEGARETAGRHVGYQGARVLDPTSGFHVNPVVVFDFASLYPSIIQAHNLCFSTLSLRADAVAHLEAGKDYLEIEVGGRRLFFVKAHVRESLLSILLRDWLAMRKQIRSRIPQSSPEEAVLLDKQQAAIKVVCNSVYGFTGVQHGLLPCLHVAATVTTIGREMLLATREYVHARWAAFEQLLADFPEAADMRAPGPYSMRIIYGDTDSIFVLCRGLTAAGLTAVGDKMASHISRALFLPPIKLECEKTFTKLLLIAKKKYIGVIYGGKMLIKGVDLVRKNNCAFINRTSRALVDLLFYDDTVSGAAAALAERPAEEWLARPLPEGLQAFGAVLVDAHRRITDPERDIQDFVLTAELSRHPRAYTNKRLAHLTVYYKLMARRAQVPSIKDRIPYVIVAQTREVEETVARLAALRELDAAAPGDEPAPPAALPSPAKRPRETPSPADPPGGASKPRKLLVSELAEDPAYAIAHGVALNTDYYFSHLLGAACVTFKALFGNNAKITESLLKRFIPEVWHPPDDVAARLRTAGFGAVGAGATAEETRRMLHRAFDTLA

[2] = biological target: T2, DNA polymerase catalytic subunit (Varicella-zoster virus (strain Dumas) (HHV-3) (Human herpesvirus 3), UniProt P09252); assay: Inhibition of Varicella-Zoster virus DNA polymerase (95 uL) activity in a solution containing […] HEPES (pH 7.5), incubation for 12 minutes at 26 degrees C; set-up: species or system Human alphaherpesvirus 3
T2 sequence (P09252 whole entry): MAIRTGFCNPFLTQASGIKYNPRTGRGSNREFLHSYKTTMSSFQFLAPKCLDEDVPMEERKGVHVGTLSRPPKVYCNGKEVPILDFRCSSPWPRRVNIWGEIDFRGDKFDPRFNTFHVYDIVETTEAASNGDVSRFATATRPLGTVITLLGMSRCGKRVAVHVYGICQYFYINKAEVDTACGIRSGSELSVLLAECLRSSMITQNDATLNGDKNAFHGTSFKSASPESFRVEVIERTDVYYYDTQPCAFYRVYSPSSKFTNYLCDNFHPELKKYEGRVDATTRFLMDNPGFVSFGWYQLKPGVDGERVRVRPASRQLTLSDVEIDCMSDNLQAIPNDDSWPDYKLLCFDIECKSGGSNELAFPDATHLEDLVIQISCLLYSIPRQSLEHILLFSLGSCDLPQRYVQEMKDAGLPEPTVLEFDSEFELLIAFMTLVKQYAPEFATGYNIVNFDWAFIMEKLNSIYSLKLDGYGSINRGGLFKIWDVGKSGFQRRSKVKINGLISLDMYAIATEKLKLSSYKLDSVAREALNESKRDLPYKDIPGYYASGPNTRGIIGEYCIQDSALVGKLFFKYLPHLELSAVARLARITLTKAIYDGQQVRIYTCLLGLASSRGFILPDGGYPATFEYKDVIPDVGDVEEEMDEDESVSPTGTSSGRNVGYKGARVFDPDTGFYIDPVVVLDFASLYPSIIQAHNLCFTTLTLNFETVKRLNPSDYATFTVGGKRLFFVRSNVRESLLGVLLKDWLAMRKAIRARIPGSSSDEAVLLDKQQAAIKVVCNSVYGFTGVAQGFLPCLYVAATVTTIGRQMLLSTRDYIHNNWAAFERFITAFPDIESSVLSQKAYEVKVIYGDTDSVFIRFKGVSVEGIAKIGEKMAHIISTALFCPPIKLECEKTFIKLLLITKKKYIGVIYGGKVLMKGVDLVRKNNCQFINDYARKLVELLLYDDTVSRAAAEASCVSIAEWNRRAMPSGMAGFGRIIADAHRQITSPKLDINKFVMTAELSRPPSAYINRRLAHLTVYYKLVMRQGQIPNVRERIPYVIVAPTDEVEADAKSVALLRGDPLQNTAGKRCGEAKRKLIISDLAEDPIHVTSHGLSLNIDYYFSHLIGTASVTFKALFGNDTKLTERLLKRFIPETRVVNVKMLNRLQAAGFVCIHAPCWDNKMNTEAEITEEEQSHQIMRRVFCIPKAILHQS

[3] = test system: Vero; assay: Antiviral activity against herpes simplex virus type 1 Patton(BWr) plaque forming unit grown on Human foreskin fibroblast cells upon incubation for 1 hour at 37 degrees C with compound dissolved in DMSO; type: functional, cell-based; conditions: Chlorocebus sabaeus
Summary of the method: (§1)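 Plaque reduction: about 50 PFU added per well of a 24-well dish of the appropriate cells, 1 h at 37 °C, then the inoculum was replaced by drug-containing DMEM with 10% FBS and 0.8% carboxymethyl cellulose. DMSO stocks were 200-fold. Plates were held at 37 °C until plaques formed. Plaques were counted microscopically or after crystal violet stain. Percent inhibition was taken against the uninhibited control, with IC50 by linear regression.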

[4] = test system: HFF; assay: Antiviral activity against human cytomegalovirus Ad169 (V823A) plaque forming unit grown on Human foreskin fibroblast cells upon incubation for 1 hour at 37 degrees C with compound dissolved in DMSO; type: functional, cell-based, Human betaherpesvirus 5; summary of the method: as §1
[5] = test system: Vero; assay: Antiviral activity against herpes simplex virus type 1 KOS (PAAr5) plaque forming unit grown on African green monkey kidney Vero cells upon incubation for 1 hour at 37 degrees C with compound dissolved in DMSO; conditions: Chlorocebus sabaeus
[6] = test system: Vero; assay: Antiviral activity against herpes simplex virus type 1 KOS (PFAr2) plaque forming unit grown on Human foreskin fibroblast cells upon incubation for 1 hour at 37 degrees C with compound dissolved in DMSO; type: functional, cell-based; conditions: Chlorocebus sabaeus; summary of the method: as §1

SMILES: O=C(NCc1ccc(Cl)cc1)c1cnc2ccc(CCCO)cc2c1O
- IC50 [1]: 300 nM
- IC50 [2]: 70 nM

SMILES: Cn1cc(C(=O)NCc2ccc(Cl)cc2)c(=O)c2cc(CN3CCOCC3)ccc21
- IC50 [1]: 600 nM

SMILES: Cn1cc(C(=O)NCc2ccc(Cl)cc2)c(=O)c2cc(CN3CCOCC3)sc21
- IC50 [3]: 2500 nM
- IC50 [4]: 6200 nM
- IC50 [5]: 800 nM
- IC50 [6]: 2500 nM
- IC50 [2]: 770 nM
